Here are results for 49 variants from the RNAGym collection of RNA variant scans (doi:10.1002/anie.201605470).

Sequences and labels used below:
B1: Osa-1-4 twister ribozyme (parent)
chain: CCGCCUAACACUGCCAAUGCCGGUCCCAAGCCCGGAUAAAAGUGGAGGGGGCGG

In this data set the parent is B1. The experiment in a line: self-cleavage, relative activity (ratio to wild type); higher = more cleavage; co-transcriptional. The method in brief:
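A DNA template encoding a 54-nucleotide twister ribozyme from Oryza sativa was made so that each of the 48 positions downstream of the cleavage site carried 97 % wild-type base and 1 % of each other base. Transcription in vitro ran for 2 h at 37 °C, during which the ribozyme could cleave itself. Reverse transcription used a template-switching oligonucleotide, and the products were PCR-amplified and deep-sequenced. Each read was scored as cleaved or uncleaved by whether upstream sequence was present, and relative activity is the fraction cleaved normalised to wild type.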
On to CCGCCUAACACGGCCAAUGCCGCUCCCAAGCCCGGAUAAAAGUGGAGGGGGCGG [G23C U12G], for which the self-cleavage was 0.04.

For CCGCCUAACACCGCCAAUGCCGCUCCCAAGCCCGGAUAAAAGUGGAGGGGGCGG [G23C U12C], the self-cleavage amounted to 0.04.

For the variant CCGCCUAACACUGCCAAUGCCGUUCCCAAGCCCGGAUAAAAGUGCAGGGGGCGG [G23U G45C], the self-cleavage is 0.03.

Consider CCGCCUAACACUGCCAAUGCCGUUCCCAAGCCCGGAUAAAAGUGUAGGGGGCGG [G23U G45U], for which the self-cleavage is 0.03.

Take CCGCCUAACACUGCCAAUGCCGUUCCCAAGCCCGGAUAAAAGUGAAGGGGGCGG [G23U G45A]: the self-cleavage worked out at 0.04.

Turning to CCGCCUAACACUGCCAAUGCCGGCCCCAAGCCCGGAGAAAAGUGGAGGGGGCGG [U24C U37G], the self-cleavage worked out at 0.55.

In the case of CCGCCUAACACUGCCAAUGCCGGCCCCAAGCCCGGAAAAAAGUGGAGGGGGCGG [U24C U37A], the self-cleavage is 0.45.

Consider CCGCCUAACACUGCCAAUGCCGGCCCCAAGCCCGGACAAAAGUGGAGGGGGCGG [U24C U37C], for which the self-cleavage amounted to 0.51.

As for CCGCCUAACACUGCCAAUGCCGGCCCCAAGCCCGGAUAAAAGCGGAGGGGGCGG [U24C U43C], the self-cleavage came to 0.06.

Take CCGCCUAACACUGCCAAUGCCGGCCCCAAGCCCGGAUAAAAGGGGAGGGGGCGG [U24C U43G]: the self-cleavage stood at 0.05.

Take CCGCCUAACACUGCCAAUGCCGGCCCCAAGCCCGGAUAAAAGAGGAGGGGGCGG [U24C U43A]: the self-cleavage worked out at 0.08.

In the case of CCGCCUAACACUGCCAAUGCCGCUCCCAAGCCCGGAUAAAAGUGGAGGGGGCCG [G23C G53C], the self-cleavage was 0.02.

On to CCGCCUAACACUGCCAAUGCCGCUCCCAAGCCCGGAUAAAAGUGGAGGGGGCAG [G23C G53A], for which the self-cleavage came to 0.04.

With CCGCCUAACACUGCCAAUGCCGCUCCCAAGCCCGGAUAAAAGUGGAGGGGGCUG [G23C G53U], the self-cleavage was determined as 0.04.

Turning to CCGCCUAACACUGCCAAUGCCGUUCCCAAGCCCGGAUAAAAGUGGAGAGGGCGG [G23U G48A], the self-cleavage amounted to 0.02.

With CCGCCUAACACUGCCAAUGCCGUUCCCAAGCCCGGAUAAAAGUGGAGCGGGCGG [G23U G48C], the self-cleavage was determined as 0.03.

For the variant CCGCCUAACACUGCCAAUGCCGUUCCCAAGCCCGGAUAAAAGUGGAGUGGGCGG [G23U G48U], the self-cleavage was found to be 0.03.

CCGCCUAACACUGCCAAUGCCGCGCCCAAGCCCGGAUAAAAGUGGAGGGGGCGG [G23C U24G]: the self-cleavage is 0.01.

For CCGCCUAACACUGCCAAUGCCGCCCCCAAGCCCGGAUAAAAGUGGAGGGGGCGG [G23C U24C], the self-cleavage was 0.04.

As for CCGCCUAACACUGCCAAUGCCGCACCCAAGCCCGGAUAAAAGUGGAGGGGGCGG [G23C U24A], the self-cleavage came to 0.03.

For CCGCCUAACACUGCCAAUGCCGGACCCAAGCCCGGAGAAAAGUGGAGGGGGCGG [U24A U37G], the self-cleavage came out at 0.49.

On to CCGCCUAACACUGCCAAUGCCGGACCCAAGCCCGGAAAAAAGUGGAGGGGGCGG [U24A U37A], for which the self-cleavage was found to be 0.34.

Turning to CCGCCUAACACUGCCAAUGCCGGACCCAAGCCCGGACAAAAGUGGAGGGGGCGG [U24A U37C], the self-cleavage worked out at 0.28.

Take CCGCCUAACACUGCCAAUGCCGGACCCAAGCCCGGAUAAAAGGGGAGGGGGCGG [U24A U43G]: the self-cleavage worked out at 0.05.

As for CCGCCUAACACUGCCAAUGCCGGACCCAAGCCCGGAUAAAAGCGGAGGGGGCGG [U24A U43C], the self-cleavage came to 0.07.

Regarding CCGCCUAACACUGCCAAUGCCGGACCCAAGCCCGGAUAAAAGAGGAGGGGGCGG [U24A U43A], the self-cleavage worked out at 0.07.

Turning to CCGCCUAACACUGCCAAUGCCGUUCCCAAGCCCGGAUAAAAGUGGAGGGGGCGU [G23U G54U], the self-cleavage amounted to 0.2.

As to CCGCCUAACACUGCCAAUGCCGUUCCCAAGCCCGGAUAAAAGUGGAGGGGGCGA [G23U G54A], the self-cleavage turned out to be 0.09.

In the case of CCGCCUAACACUGCCAAUGCCGUUCCCAAGCCCGGAUAAAAGUGGAGGGGGCGC [G23U G54C], the self-cleavage is 0.08.

For the variant CCGCCUAACACUGCCAAUGCCGUUCCCAAGCCCGGAUAAAAGUGGAGGCGGCGG [G23U G49C], the self-cleavage came out at 0.03.

As for CCGCCUAACACUGCCAAUGCCGUUCCCAAGCCCGGAUAAAAGUGGAGGUGGCGG [G23U G49U], the self-cleavage turned out to be 0.03.

With CCGCCUAACACUGCCAAUGCCGUUCCCAAGCCCGGAUAAAAGUGGAGGAGGCGG [G23U G49A], the self-cleavage amounted to 0.03.

As for CCGCCUAACACUGCCAAUGCCGCUCCCAAGCCCGGAUAAAAGUGGAGGGGCCGG [G23C G51C], the self-cleavage came out at 0.03.

For CCGCCUAACACUGCCAAUGCCGCUCCCAAGCCCGGAUAAAAGUGGAGGGGUCGG [G23C G51U], the self-cleavage was 0.03.

Turning to CCGCCUAACACUGCCAAUGCCGCUCCCAAGCCCGGAUAAAAGCGGAGGGGGCGG [G23C U43C], the self-cleavage was 0.05.

As to CCGCCUAACACUGCCAAUGCCGCUCCCAAGCCCGGAUAAAAGGGGAGGGGGCGG [G23C U43G], the self-cleavage was 0.06.

Take CCGCCUAACACUGCCAAUGCCGCUCCCAAGCCCGGAUAAAAGAGGAGGGGGCGG [G23C U43A]: the self-cleavage amounted to 0.05.

CCGCCUAACACUGCCAAUGCCGUCCCCAAGCCCGGAUAAAAGUGGAGGGGGCGG [G23U U24C]: the self-cleavage was determined as 0.03.

As to CCGCCUAACACUGCCAAUGCCGUACCCAAGCCCGGAUAAAAGUGGAGGGGGCGG [G23U U24A], the self-cleavage was found to be 0.04.

CCGCCUAACACUGCCAAUGCCGUGCCCAAGCCCGGAUAAAAGUGGAGGGGGCGG [G23U U24G]: the self-cleavage turned out to be 0.02.

With CCGCCUAACACUGCCAAUGCCGUUCCCAAGCCCGGAUAAAAGUGGAGGGGCCGG [G23U G51C], the self-cleavage came to 0.04.

In the case of CCGCCUAACACUGCCAAUGCCGUUCCCAAGCCCGGAUAAAAGUGGAGGGGUCGG [G23U G51U], the self-cleavage amounted to 0.04.

With CCGCCUAACACUGCCAAUGCCGUUCCCAAGCCCGGAUAAAAGUGGAGGGGACGG [G23U G51A], the self-cleavage turned out to be 0.05.

For the variant CCGCCUAACACUGCCAAUGCCGUUCCCAAGCCCGGAUAAAACUGGAGGGGGCGG [G23U G42C], the self-cleavage came out at 0.03.

Turning to CCGCCUAACACUGCCAAUGCCGUUCCCAAGCCCGGAUAAAAAUGGAGGGGGCGG [G23U G42A], the self-cleavage stood at 0.05.

Consider CCGCCUAACACUGCCAAUGCCGUUCCCAAGCCCGGAUAAAAUUGGAGGGGGCGG [G23U G42U], for which the self-cleavage is 0.04.

In the case of CCGCCUAACACUGCCAAAGCCGCUCCCAAGCCCGGAUAAAAGUGGAGGGGGCGG [G23C U18A], the self-cleavage turned out to be 0.06.

For the variant CCGCCUAACACUGCCAACGCCGCUCCCAAGCCCGGAUAAAAGUGGAGGGGGCGG [G23C U18C], the self-cleavage came out at 0.14.

Turning to CCGCCUAACACUGCCAAGGCCGCUCCCAAGCCCGGAUAAAAGUGGAGGGGGCGG [G23C U18G], the self-cleavage was 0.06.
